Assay results published in ChEMBL document CHEMBL1649569, “oqxAB encoding a multidrug efflux pump in human clinical isolates of Enterobacteriaceae” (2009).
Values after ≈ are worked out from the molar mass of the structure shown.

Assays:
[1] = tested on: Klebsiella pneumoniae; assay: Antibacterial activity against Klebsiella pneumoniae isolate 6-49 by Etest method
[2] = tested on: Klebsiella pneumoniae; assay: Antibacterial activity against Klebsiella pneumoniae isolate 5-22 by Etest method
[3] = tested on: Klebsiella pneumoniae; assay: Antibacterial activity against Klebsiella pneumoniae isolate 4-13 harboring aac(6')Ib-cr gene by Etest method
[4] = tested on: Escherichia coli; assay: Antibacterial activity against Escherichia coli isolate 4-69 by Etest method
[5] = tested on: Klebsiella pneumoniae; assay: Antibacterial activity against Klebsiella pneumoniae isolate 5-80 by Etest method
[6] = tested on: Klebsiella pneumoniae; assay: Antibacterial activity against Klebsiella pneumoniae isolate 3-45 by Etest method
[7] = tested on: Klebsiella pneumoniae; assay: Antibacterial activity against Klebsiella pneumoniae isolate 4-38 harboring aac(6')Ib-cr gene by Etest method
[8] = tested on: Escherichia coli; assay: Antibacterial activity against Escherichia coli isolate 4-78 by Etest method
[9] = tested on: Escherichia coli; assay: Antibacterial activity against Escherichia coli isolate 5-56 by Etest method
[10] = tested on: Escherichia coli; assay: Antibacterial activity against Escherichia coli isolate 1-12 by Etest method
[11] = tested on: Klebsiella pneumoniae; assay: Antibacterial activity against Klebsiella pneumoniae isolate 4-39 by Etest method
[12] = tested on: Escherichia coli; assay: Antibacterial activity against Escherichia coli isolate 5-59 harboring qepA gene by Etest method
[13] = tested on: Klebsiella pneumoniae; assay: Antibacterial activity against Klebsiella pneumoniae isolate 2-54 by Etest method
[14] = tested on: Klebsiella pneumoniae; assay: Antibacterial activity against Klebsiella pneumoniae isolate 3-51 by broth dilution method; assay type: functional
In short: (§1)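 Clinical isolates tested by broth dilution in LB broth, with the MIC read as the end-point.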

[15] = tested on: Escherichia coli; assay: Antibacterial activity against Escherichia coli ATCC 25922 by broth dilution method; assay type: functional
[16] = tested on: Klebsiella pneumoniae; assay: Antibacterial activity against Klebsiella pneumoniae isolate 2-54 by broth dilution method; assay type: functional; in short: as §1
[17] = tested on: Klebsiella pneumoniae; assay: Antibacterial activity against Klebsiella pneumoniae isolate 1-68 by broth dilution method; assay type: functional; in short: as §1
[18] = tested on: Klebsiella pneumoniae; assay: Antibacterial activity against Klebsiella pneumoniae isolate 4-39 by broth dilution method; assay type: functional; in short: as §1
[19] = tested on: Enterobacter cloacae; assay: Antibacterial activity against Enterobacter cloacae isolate 4-11 by broth dilution method; assay type: functional; in short: as §1
[20] = tested on: Enterobacter cloacae; assay: Antibacterial activity against Enterobacter cloacae isolate 1-40 by broth dilution method; assay type: functional; in short: as §1
[21] = tested on: Escherichia coli; assay: Antibacterial activity against Escherichia coli isolate 4-67 by broth dilution method; assay type: functional
In short: (§2)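 MIC by broth dilution in LB broth against human clinical Enterobacteriaceae isolates, with strains characterised by PCR for oqxA/oqxB and other plasmid-mediated quinolone resistance genes.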

[22] = tested on: Escherichia coli; assay: Antibacterial activity against Escherichia coli isolate 4-69 by broth dilution method; assay type: functional; in short: as §2
[23] = tested on: Enterobacter cloacae; assay: Antibacterial activity against Enterobacter cloacae isolate 1-3 by broth dilution method; assay type: functional; in short: as §1
[24] = tested on: Escherichia coli; assay: Antibacterial activity against Escherichia coli isolate 5-65 by broth dilution method; assay type: functional; in short: as §2
[25] = tested on: Klebsiella pneumoniae; assay: Antibacterial activity against Klebsiella pneumoniae isolate 4-38 harboring aac(6')Ib-cr gene by broth dilution method; assay type: functional; in short: as §2
[26] = tested on: Klebsiella pneumoniae; assay: Antibacterial activity against Klebsiella pneumoniae isolate 5-22 by broth dilution method; assay type: functional; in short: as §1
[27] = tested on: Escherichia coli; assay: Antibacterial activity against Escherichia coli isolate 5-56 by broth dilution method; assay type: functional; in short: as §2
[28] = tested on: Klebsiella pneumoniae; assay: Antibacterial activity against Klebsiella pneumoniae isolate 5-80 by broth dilution method; assay type: functional; in short: as §1
[29] = tested on: Klebsiella pneumoniae; assay: Antibacterial activity against Klebsiella pneumoniae isolate 3-45 by broth dilution method; assay type: functional; in short: as §1
[30] = tested on: Escherichia coli; assay: Antibacterial activity against Escherichia coli isolate 1-12 by broth dilution method; assay type: functional; in short: as §1
[31] = tested on: Klebsiella pneumoniae; assay: Antibacterial activity against Klebsiella pneumoniae isolate 4-13 harboring aac(6')Ib-cr gene by broth dilution method; assay type: functional; in short: as §2
[32] = tested on: Klebsiella pneumoniae; assay: Antibacterial activity against Klebsiella pneumoniae isolate 6-49 by broth dilution method; assay type: functional; in short: as §1
[33] = tested on: Enterobacter cloacae; assay: Antibacterial activity against Enterobacter cloacae isolate 6-4 by broth dilution method; assay type: functional; in short: as §1
[34] = tested on: Enterobacter cloacae; assay: Antibacterial activity against Enterobacter cloacae isolate 1-39 by broth dilution method; assay type: functional; in short: as §1
[35] = tested on: Enterobacter cloacae; assay: Antibacterial activity against Enterobacter cloacae isolate 1-26 by broth dilution method; assay type: functional; in short: as §1
[36] = tested on: Escherichia coli; assay: Antibacterial activity against azide-resistant Escherichia coli J53 by broth dilution method
[37] = tested on: Escherichia coli; assay: Antibacterial activity against Escherichia coli isolate 5-59 harboring qepA gene by broth dilution method; assay type: functional; in short: as §2
[38] = tested on: Escherichia coli; assay: Antibacterial activity against Escherichia coli isolate 4-78 by broth dilution method; assay type: functional; in short: as §2

Structure (SMILES): O=C(O)c1cn(C2CC2)c2cc(N3CCNCC3)c(F)cc2c1=O [CIPROFLOXACIN]
- MIC [1]: > 32 µg/mL
- MIC [2]: 0.064 µg/mL (≈ 0.193 µM)
- MIC [3]: > 32 µg/mL
- MIC [4]: > 32 µg/mL
- MIC [5]: 3 µg/mL (≈ 9.05 µM)
- MIC [6]: 0.023 µg/mL (≈ 0.0694 µM)
- MIC [7]: > 32 µg/mL
- MIC [8]: > 32 µg/mL
- MIC [9]: > 32 µg/mL
- MIC [10]: > 32 µg/mL
- MIC [11]: 0.064 µg/mL (≈ 0.193 µM)
- MIC [12]: > 32 µg/mL
- MIC [13]: 0.023 µg/mL (≈ 0.0694 µM)

Structure (SMILES): Cc1c(C(=O)NCCO)[n+]([O-])c2ccccc2[n+]1[O-] [OLAQUINDOX]
- MIC [14]: 16 µg/mL (≈ 60.8 µM)
- MIC [15]: 8 µg/mL (≈ 30.4 µM)
- MIC [16]: 8 µg/mL (≈ 30.4 µM)
- MIC [17]: 8 µg/mL (≈ 30.4 µM)
- MIC [18]: 16 µg/mL (≈ 60.8 µM)
- MIC [19]: 32 µg/mL (≈ 122 µM)
- MIC [20]: 128 µg/mL (≈ 486 µM)
- MIC [21]: 16 µg/mL (≈ 60.8 µM)
- MIC [22]: 16 µg/mL (≈ 60.8 µM)
- MIC [23]: 64 µg/mL (≈ 243 µM)
- MIC [24]: 16 µg/mL (≈ 60.8 µM)
- MIC [25]: > 256 µg/mL
- MIC [26]: 8 µg/mL (≈ 30.4 µM)
- MIC [27]: 16 µg/mL (≈ 60.8 µM)
- MIC [28]: > 256 µg/mL
- MIC [29]: 16 µg/mL (≈ 60.8 µM)
- MIC [30]: 256 µg/mL (≈ 972 µM)
- MIC [31]: > 256 µg/mL
- MIC [32]: > 256 µg/mL
- MIC [33]: 16 µg/mL (≈ 60.8 µM)
- MIC [34]: 128 µg/mL (≈ 486 µM)
- MIC [35]: 128 µg/mL (≈ 486 µM)
- MIC [36]: 8 µg/mL (≈ 30.4 µM)
- MIC [37]: 16 µg/mL (≈ 60.8 µM)
- MIC [38]: 16 µg/mL (≈ 60.8 µM)
